Screens deposited in PubChem BioAssay by The Scripps Research Institute Molecular Screening Center.
Rows were chosen to be rich in hits. Some 1.8% of all compounds tested hit in one or more screens of this group.
CHRM4 PAM – potentiates acetylcholine response at human M4 receptor; P08173; CHO-K1 hM4/Gqi5, Fluo-8 calcium fluorescence, ACh EC20; 0% = ACh EC20, 100% = maximal ACh; activation, % at 3 µM; 360,000 compounds, 0.4% hits; AID 624126;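 active = activation above its plate's cutoff, the mean activation of sample wells plus 3 SD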
Target sequence (P08173 whole entry, looked up): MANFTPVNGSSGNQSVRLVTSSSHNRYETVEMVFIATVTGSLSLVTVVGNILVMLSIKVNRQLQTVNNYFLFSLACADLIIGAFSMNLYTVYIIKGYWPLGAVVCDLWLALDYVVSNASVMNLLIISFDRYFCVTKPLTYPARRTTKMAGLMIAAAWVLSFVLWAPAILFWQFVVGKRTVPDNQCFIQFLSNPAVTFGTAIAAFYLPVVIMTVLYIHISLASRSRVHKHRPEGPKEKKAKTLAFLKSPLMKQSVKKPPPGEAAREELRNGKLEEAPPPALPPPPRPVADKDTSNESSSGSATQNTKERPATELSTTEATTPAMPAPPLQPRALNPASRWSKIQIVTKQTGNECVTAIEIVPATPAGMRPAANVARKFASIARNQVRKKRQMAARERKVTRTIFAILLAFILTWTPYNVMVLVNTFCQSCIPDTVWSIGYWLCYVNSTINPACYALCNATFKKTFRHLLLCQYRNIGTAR
M5 antag – blocks acetylcholine activation of human M5 receptor; P08912; CHO-hM5 cells, Fluo-8 calcium fluorescence, ACh EC80; inhibition, % at 3 µM; 360,000 compounds, 0.59% hits; AID 624040;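 active = inhibition above a per-plate cutoff, the mean of that plate's test compounds plus 3 SD, cut at about 27% in these data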;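 also: 0% = acetylcholine EC80 with DMSO and 100% = DMSO without agonist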
M4 ag – agonists of human muscarinic M4 receptor (CHRM4); CHO-K1 hM4/Gqi5, Fluo-8 calcium fluorescence; vehicle 0%, full acetylcholine response 100%; 360,000 compounds, 0.14% hits; P08173; AID 624127; activation, % at 3 µM;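 active = activation above the run mean over all test wells plus 3 SD, cut at about 32% in these data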;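 also: peak over basal fluorescence ratio per well then scaled between controls; 0% = DMSO wells and 100% = acetylcholine at EC100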
CHRM4 antagonist – blocks acetylcholine activation of human M4 receptor | P08173 | CHO-hM4 cells, ACh EC80, Fluo-8 calcium fluorescence | inhibition, % at 3 µM | 360,000 compounds, 0.73% hits | AID 624125;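 active = inhibition above its plate's cutoff, the mean inhibition of sample wells plus 3 SD, cut at about 27% in these data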;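 also: 0% = acetylcholine EC80 with DMSO and 100% = DMSO without agonist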
CHRM5 agonist – CHRM5 agonism in calcium assay. P08912. CHO-K1 hM5 cells, Fluo-8 calcium fluorescence; 0% DMSO wells, 100% maximal acetylcholine response. activation, % at 3 µM. 360,000 compounds, 0.19% hits. AID 624037;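 active = activation above the run's mean over test compounds plus 3 SD, cut at about 23% in these data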;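 also: signal is peak over basal fluorescence ratio across the kinetic read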
M5 PAM – CHRM5 positive allosteric modulation; P08912; CHO-K1 hM5, Fluo-8 calcium, ACh EC20 PAM; 0% = ACh EC20, 100% = ACh EC100; activation, % at 3 µM; 360,000 compounds, 0.3% hits;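 active = activation above the run cutoff, the mean activation of all test compounds plus 3 SD, cut at about 18% in these data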
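Assay system: CHO-K1 hM5 cells / Incubation: Fluo-8 loading 80 min at 37 °C plus 30 min room temperature / Technique: Fluo-8 calcium dye fluorescence, kinetic read / Repeats: single replicate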
An asterisk follows results filed as active.

For CC1(c2nnnn2-c2ccc3c(c2)OCCO3)CCC(=O)N1CCc1ccc(O)cc1 (stereo unspecified) the results were CHRM4 PAM 3.1, M5 antag 0.7, M4 ag 0.6, CHRM4 antagonist 9.4, CHRM5 agonist 5.9 and M5 PAM -3.4.
`CC(C)(C)c1ccc(C(=O)Nc2cccc(-n3cnnn3)c2)cc1` gave CHRM4 PAM -7.6, M5 antag 20.6, M4 ag 12.8, CHRM4 antagonist 7.2, CHRM5 agonist -5.2 and M5 PAM -10.3.
For Cc1ccc(C(C)n2cc(C(=O)NCc3cccnc3)nn2)cc1 (stereo unspecified) the results were CHRM4 PAM 11.2, M5 antag -5.6, M4 ag 3.2, CHRM4 antagonist -5.8, CHRM5 agonist 5.5 and M5 PAM 18.4*.
Screening COc1cccc(NC(=S)NC(=O)Cc2ccc(Cl)cc2)c1 returned CHRM4 PAM -4.6, M5 antag 11.9, M4 ag 29.2, CHRM4 antagonist -0.2, CHRM5 agonist 36.2* and M5 PAM 0.9.
For O=c1[nH]c(C2CCCN(S(=O)(=O)c3ccccc3Cl)C2)nc2c1nnn2Cc1ccc2c(c1)OCCO2 (stereo unspecified) the results were CHRM4 PAM -7.7, M5 antag -6.1, M4 ag 2.6, CHRM4 antagonist -8.6, CHRM5 agonist -6.0 and M5 PAM -2.5.
Screening COc1ccc(C(=O)Nc2cccc([N+](=O)[O-])c2)cc1Br returned CHRM4 PAM -0.2, M5 antag 5.7, M4 ag 1.2, CHRM4 antagonist -4.0, CHRM5 agonist -2.4 and M5 PAM -0.3.
Cc1cc(C(=O)COc2cccnc2[N+](=O)[O-])c(C)n1Cc1cccs1 was read as CHRM4 PAM -12.0, M5 antag 17.9, M4 ag 14.9, CHRM4 antagonist 11.1, CHRM5 agonist 4.6 and M5 PAM -14.6.
Screening C#CC[N+](C)(C)CCCCCCCCCCCC returned CHRM4 PAM -14.6, M5 antag 21.5, M4 ag 0.1, CHRM4 antagonist 52.9*, CHRM5 agonist -8.3 and M5 PAM -19.1.
For COc1ccc(CN(C)C[C@H]2OCCCC[C@@H](C)Oc3ccc(NC(=O)c4ccccc4)cc3C(=O)N([C@H](C)CO)C[C@@H]2C)cc1 the results were CHRM4 PAM 1.1, M5 antag 0.6, M4 ag 0.2, CHRM4 antagonist 0.8, CHRM5 agonist 0.8 and M5 PAM -0.8.
CCOc1ccccc1N(C)S(=O)(=O)c1ccc2c(c1)CCN2C(=O)CCC(=O)O was read as CHRM4 PAM -0.9, M5 antag 4.0, M4 ag 0.1, CHRM4 antagonist 4.9, CHRM5 agonist -4.4 and M5 PAM 1.3.
`O=C(c1cccs1)N1CCc2ccccc2C1` gave CHRM4 PAM 2.7, M5 antag -8.7, M4 ag 0.7, CHRM4 antagonist -11.6, CHRM5 agonist -8.1 and M5 PAM 1.4.
C=CCc1c(C)nc(N)[nH]c1=O was read as CHRM4 PAM 7.3, M5 antag -1.4, M4 ag 0.6, CHRM4 antagonist -4.7, CHRM5 agonist 1.3 and M5 PAM 5.6.
COc1ccccc1NC(=O)COC(=O)C1=NN(c2ccccc2)C(=O)CC1 was read as CHRM4 PAM 15.7, M5 antag -3.2, M4 ag 1.4, CHRM4 antagonist -1.0, CHRM5 agonist 3.2 and M5 PAM 18.8*.
For CCCCOC(=O)CCc1c(C)[nH]c(=O)c(C#N)c1C the results were CHRM4 PAM 26.1*, M5 antag -3.2, M4 ag 0.5, CHRM4 antagonist -2.0, CHRM5 agonist -1.3 and M5 PAM 7.8.
CCOC(=O)C1CCc2c(ccc3ccccc23)N1CCC#N (stereo unspecified) was read as CHRM4 PAM 7.3, M5 antag 29.2*, M4 ag 0.6, CHRM4 antagonist -13.4, CHRM5 agonist -1.5 and M5 PAM -4.9.
O=C(NC1CCCCC1)C(c1ccc(C(F)(F)F)cc1)n1c(=O)c(-c2ccco2)nc2ccccc21 (stereo unspecified) was read as CHRM4 PAM -1.7, M5 antag -8.1, M4 ag -0.3, CHRM4 antagonist 0.1, CHRM5 agonist 1.2 and M5 PAM 6.7.
For Cc1nc2sccn2c(=O)c1S(=O)(=O)Nc1ccc(N2CCN(S(C)(=O)=O)CC2)cc1 the results were CHRM4 PAM -16.3, M5 antag 33.6*, M4 ag 19.1, CHRM4 antagonist 18.0, CHRM5 agonist -1.2 and M5 PAM -14.6.
Screening COc1ccccc1-c1cc(C2CC2)nc(N)c1C#N returned CHRM4 PAM 9.8, M5 antag -9.2, M4 ag -1.5, CHRM4 antagonist 0.8, CHRM5 agonist -1.9 and M5 PAM 4.7.
For COc1ccc(Cc2nnc(NC(=O)CSc3ccccc3)s2)cc1 the results were CHRM4 PAM 4.6, M5 antag 2.1, M4 ag 3.3, CHRM4 antagonist 5.1, CHRM5 agonist 5.0 and M5 PAM 1.3.
For CCOc1ccc(N2CC(O)(c3cccs3)[N+]3=C2CCCC3)cc1 (stereo unspecified) the results were CHRM4 PAM -18.2, M5 antag 35.8*, M4 ag 1.3, CHRM4 antagonist 25.7, CHRM5 agonist -16.5 and M5 PAM -33.3.
Screening O=C(Nc1ccc(Cl)cc1)c1csc(-c2ccccc2)n1 returned CHRM4 PAM 33.7*, M5 antag 2.4, M4 ag -2.4, CHRM4 antagonist -6.8, CHRM5 agonist -0.2 and M5 PAM 3.6.
`Cc1ccccc1C(=O)NC1CCN(CC(=O)Nc2c(C)cccc2C)CC1` gave CHRM4 PAM 29.1*, M5 antag -6.4, M4 ag 2.9, CHRM4 antagonist -7.0, CHRM5 agonist -6.8 and M5 PAM 31.6*.
For O=C(Cn1nnc2c(cnn2-c2ccc(F)cc2)c1=O)Nc1ccccc1C(F)(F)F the results were CHRM4 PAM 0.4, M5 antag 8.2, M4 ag 0.5, CHRM4 antagonist -3.4, CHRM5 agonist -5.6 and M5 PAM -3.5.
Screening O=C(O)c1cc([N+](=O)[O-])ccc1NCCCc1ccccc1 returned CHRM4 PAM 1.6, M5 antag 5.7, M4 ag 3.6, CHRM4 antagonist -1.4, CHRM5 agonist 34.6* and M5 PAM -14.9.
Fc1ccc(C2N(c3ccccc3)C(=S)N3CCCN23)cc1 (stereo unspecified) was read as CHRM4 PAM -23.1, M5 antag 8.0, M4 ag -0.6, CHRM4 antagonist 11.2, CHRM5 agonist -18.1 and M5 PAM -4.2.
